Results published in ChEMBL document CHEMBL3393008, “Identification of a novel orally bioavailable phosphodiesterase 10A (PDE10A) inhibitor with efficacy in animal models of schizophrenia” (J Med Chem, 2015).

Columns and labels:
Format in all cases: ADME, organism-based
[1] = Drug level in rat brain at 10 mg/kg, sc after 1 hr; set-up: dose 10 mg/kg, route subcutaneous; conditions: read-out: Drug uptake
Procedure, shortened: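 Rats dosed 10 mg/kg sc; total brain level measured 1 h after dosing.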

[2] = Oral bioavailability in rat at 10 mg/kg administered as single dose; conditions: in vivo
[3] = Volume of distribution in rat; conditions: in vivo

concentration at 1 h [1]: 1210 ng/g
bioavailability [2]: 45%
Vd [3]: 1.9 L/kg
SMILES: COCCc1ccc(-c2c(C)nc3c(N4CCOCC4)nccn23)cn1
